From ChEMBL document CHEMBL1154507, “Synthesis and characterization of Deltalac-acetogenins that potently inhibit mitochondrial complex I” (Bioorg Med Chem, 2009)
Calls of active or inactive are those of the source. The rule behind the calls is not given here.

Tests used:
MCF7 [1] = assay: Induction of shift to glycolysis in human MCF7 cells assessed as lactate production at 6.6 uM after 3 hrs; assay type: functional
[2] = Cytotoxicity against human MCF10A cells by MTT assay; assay type: cell-based; details: MCF-10A
A549 [3] = assay: Cytotoxicity against human A549 cells by MTT assay; assay type: functional, cell-based
MCF7 [4] = assay: Cytotoxicity against human MCF7 cells by MTT assay; assay type: functional, cell-based
[5] = Inhibition of Electron transport protein complex 1 in bovine heart submitochondrial particles assessed as NADH oxidase activity by spectrophotometric analysis; parameters: species or system Bos taurus
Method in brief: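 Beef-heart inverted SMP (stored at −80 °C in 0.25 M sucrose, 10 mM Tris-HCl pH 7.4) diluted to 0.5 mg/mL and NADH-activated. Inhibitor pre-equilibrated with SMP 5 min in 50 mM Hepes pH 7.5, 5 mM MgCl2. NADH started the reaction. Initial linear rates were read at 340 nm, 30 °C, with DMSO ≤2%. IC50 is half-maximal inhibition of control; mean ± SD, three independent experiments.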

[6] = Cytotoxicity against human M059K ATCC CRL2365 cells by MTT assay; assay type: functional, cell-based
[7] = Cytotoxicity against mouse 3LL cells by MTT assay; assay type: functional, cell-based
M059J [8] = assay: Cytotoxicity against human M059J ATCC CRL2366 cells by MTT assay; assay type: functional, cell-based
[9] = Inhibition of Electron transport protein complex 1 in bovine heart submitochondrial particles assessed as NADH ubiquinone oxidoreductase oxidase activity by spectrophotometric analysis in presence of exogenous ubiquinone 1; parameters: species or system Bos taurus
Method in brief: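 Activated beef-heart inverted SMP were pre-equilibrated with inhibitor 5 min, then NADH was added at 30 °C. Medium: 0.25 M sucrose, 1 mM MgCl2, 2 mM KCN, antimycin A, ubiquinone Q1, 50 mM phosphate pH 7.4. Rate was followed at 340 nm, DMSO ≤2%. IC50 is half-maximal inhibition of control; mean ± SD of three independent experiments.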

MCF7 [10] = assay: Induction of shift to glycolysis in human MCF7 cells assessed as lactate production at < 0.15 uM after 3 hrs; assay type: functional
[11] = Cytotoxicity against human MCF10A cells by SRB assay; assay type: cell-based; details: mcf-10a
ATCC CRL2365 = assay: Cytotoxicity against human M059K ATCC CRL2365 cells by SRB assay; assay type: functional, cell-based
Bos taurus [12] = organism: Bos taurus; assay: Inhibition of Electron transport protein complex 1 in bovine heart submitochondrial particles assessed as residual NADH oxidase activity at 1 uM by spectrophotometric analysis
MCF7 [13] = assay: Cytotoxicity against human MCF7 cells by SRB assay; assay type: functional, cell-based
A549 [14] = assay: Cytotoxicity against human A549 cells by SRB assay; assay type: functional, cell-based
3LL = assay: Cytotoxicity against mouse 3LL cells by SRB assay; assay type: functional, cell-based
M059J [15] = assay: Cytotoxicity against human M059J ATCC CRL2366 cells by SRB assay; assay type: functional, cell-based
MCF7 [16] = assay: Induction of shift to glycolysis in human MCF7 cells assessed as lactate production at 0.38 uM after 3 hrs; assay type: functional
Bos taurus [17] = organism: Bos taurus; assay: Inhibition of Electron transport protein complex 1 in bovine heart submitochondrial particles assessed as residual NADH ubiquinone oxidoreductase oxidase activity at 1 uM by spectrophotometric analysis in presence of exogenous ubiquinone 1
MCF7 [18] = assay: Induction of shift to glycolysis in human MCF7 cells assessed as lactate production at 0.44 uM after 3 hrs; assay type: functional
MCF7 [19] = assay: Induction of shift to glycolysis in human MCF7 cells assessed as lactate production at 18.2 uM after 3 hrs; assay type: functional

SMILES	IC50 [2] [µM]	IC50 (A549 [3]) [µM]	IC50 (MCF7 [4]) [µM]	IC50 [5] [µM]	IC50 [6] [µM]	IC50 [7] [µM]	IC50 (M059J [8]) [µM]	IC50 [9] [µM]	Activity (Bos taurus [12]) [%]	Activity (Bos taurus [17]) [%]	further results
CCCCCCCCCC[C@@H](O)[C@H]1CC[C@H]([C@H]2CC[C@H]([C@H](O)CCCCCCCCCC)O2)O1 [dleta-lac-Acetogenin]	> 20	> 20	> 20	0.0123	> 20	0.99	> 20	10.4			Activity (MCF7 [1]): 616 µM
CCCCCC[C@H]1C(=O)O[C@H](C)[C@H](NC(=O)c2cccc(NC=O)c2O)C(=O)O[C@@H](C)[C@@H]1OC(=O)CC(C)C [ANTIMYCIN A]											Activity (MCF7 [10]): 1520 µM
CCCCCCCC#CC[C@@H](O)[C@H]1CC[C@H]([C@H]2CC[C@H]([C@H](O)CC#CCCCCCCC)O2)O1	2	13.2	7.6	0.0301	20.3	5.2	> 20.9	0.048	12	18	Activity [11]: Active; Activity (ATCC CRL2365): Active; Activity (MCF7 [13]): Active; Activity (A549 [14]): Active; Activity (3LL): Active; Activity (M059J [15]): Active; Activity (MCF7 [16]): 1080 µM
CCCCc1ccc(OCCC#CC[C@@H](O)[C@H]2CC[C@H]([C@H]3CC[C@H]([C@H](O)CC#CCCOc4ccc(CCCC)cc4)O3)O2)cc1	> 16	> 16	> 16	0.0388	14.6	0.48	> 16	1.7	18	25	Activity (MCF7 [18]): 1280 µM
CCCCc1ccc(OCCCCC[C@@H](O)[C@H]2CC[C@H]([C@H]3CC[C@H]([C@H](O)CCCCCOc4ccc(CCCC)cc4)O3)O2)cc1	> 16	> 16	> 16	0.0196	> 16	0.64	> 16	> 15			Activity (MCF7 [19]): 572 µM
